Results on six compounds are retold here after paper PMC8518816 (Chemmedchem, 2021).

Assay [1] concerns the target T1, PTP1B (Homo sapiens, UniProt P18031).
T1 sequence (P18031 1-322 limits assumed): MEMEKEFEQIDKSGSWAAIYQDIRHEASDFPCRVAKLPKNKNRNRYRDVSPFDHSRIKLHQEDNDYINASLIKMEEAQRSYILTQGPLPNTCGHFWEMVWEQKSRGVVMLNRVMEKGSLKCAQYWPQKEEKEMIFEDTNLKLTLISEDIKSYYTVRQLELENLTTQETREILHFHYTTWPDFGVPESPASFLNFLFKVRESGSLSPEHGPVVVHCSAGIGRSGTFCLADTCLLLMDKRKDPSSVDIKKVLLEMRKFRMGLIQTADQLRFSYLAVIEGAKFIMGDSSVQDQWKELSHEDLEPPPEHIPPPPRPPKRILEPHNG
Put plainly: PTP1B enzyme inhibition. It counts as biochemical. Conditions: for inhibition at 1 µM: read-out: % Inhib. PTP1B @ 1 μM. In a few lines: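 Recombinant 322-amino-acid PTP1B preincubated with test compound; pNPP substrate then added and hydrolysis followed as absorbance increase at 405 nm. IC50 fitted from increasing compound concentrations, each point in duplicate. Percent inhibition also taken at 1 μM.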

Assay [2] deals with T2, TCPTP (Homo sapiens, UniProt P17706).
T2 sequence (P17706 1-341 limits assumed): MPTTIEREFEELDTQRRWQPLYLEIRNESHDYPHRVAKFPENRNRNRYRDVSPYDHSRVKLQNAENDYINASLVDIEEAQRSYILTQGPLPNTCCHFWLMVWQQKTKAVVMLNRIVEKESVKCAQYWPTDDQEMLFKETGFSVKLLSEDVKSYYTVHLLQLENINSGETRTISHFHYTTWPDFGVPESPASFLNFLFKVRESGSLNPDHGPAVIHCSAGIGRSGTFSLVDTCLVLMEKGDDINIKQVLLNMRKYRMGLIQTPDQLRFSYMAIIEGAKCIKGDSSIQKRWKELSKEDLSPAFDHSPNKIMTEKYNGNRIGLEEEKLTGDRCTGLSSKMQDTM
Description: TCPTP enzyme inhibition. It counts as biochemical. Conditions: read-out: % Inhib. TCPTP @ 1 μM. The essentials:
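Selectivity counter-screen using recombinant 341-amino-acid TCPTP mixed with test compound at 1 μM. Substrate pNPP added, and hydrolysis read as absorbance increase at 405 nm. Each point run in duplicate; output is percent inhibition.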

Assay [3] relates to C2 C12 myotubes. Description: Glucose uptake. It counts as cell-based, Mouse. Conditions: 2 μM, 90 min, 2-NBDG 0.1 mM. In a few lines: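 Mouse C2C12 myoblasts grown in DMEM with 10 % heat-inactivated FBS and penicillin/streptomycin (37 °C, 5 % CO2), then differentiated in DMEM with 2 % horse serum, changed every 48 h. Test compound at 2 μM for 90 min (insulin 10 nM, 30 min as positive control), then 0.1 mM 2-NBDG for 30 min. Washed three times with cold PBS. Intracellular fluorescence minus no-2-NBDG autofluorescence, corrected for BCA protein, relative to vehicle; 5 independent experiments, mean ± S.E.M.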

Setting [4] is: IC50±SD, soluble 322 amino acids PTP1B, pNPP substrate.
[5] abbreviates: pIC50, soluble 322 amino acids PTP1B.

`Cc1nc2ccccc2n2cccc12` [Compound 1, 4‐methylpyrrolo[1,2‐a]quinoxaline]: in assay [1], the “SI (selectivity index, percentage inhibition ratio PTP1B/TCPTP at 1 μM)” value came out at 0.94 and the inhibition at 1 µM was 51%. Further, the inhibition at 1 µM in assay [2] was determined as 54%.

On to `Cc1nc2ccccc2n2ccnc12` [Compound 2, 4‐Methylimidazo[1,2‐a]quinoxaline], for which the “SI (selectivity index, percentage inhibition ratio PTP1B/TCPTP at 1 μM)” value in assay [1] was found to be 1.97. The IC50 in assay [1] (setting [4]) is 460 ± 40 nM; in assay [1] (setting [5]) it was 468 nM. In addition, the inhibition at 1 µM in assay [1] was 87%; in assay [2] it was 44%. Further, the “increase of glucose uptake with respect to control cells” value in assay [3] is reported as 15%.

For the compound `Cc1nc2ccccc2n2cnnc12` [Compound 3, 4‐Methyl[1,2,4]triazolo[4,3‐a]quinoxaline], the “SI (selectivity index, percentage inhibition ratio PTP1B/TCPTP at 1 μM)” value in assay [1] stood at 1.27. Also, the IC50 is 790 ± 10 nM in assay [1] (setting [4]) and 794 nM in assay [1] (setting [5]). In addition, the inhibition at 1 µM amounted to 70% in assay [1] and 55% in assay [2]. Further, in assay [3], the “increase of glucose uptake with respect to control cells” value is ~30%.

`Cc1nc2ccccc2n2nnnc12` [Compound 4, 4‐Methyltetrazolo[1,5‐a]quinoxaline]: the IC50 in assay [1] (setting [4]) was 1480 ± 70 nM; in assay [1] (setting [5]), 1510 nM. Further, the inhibition at 1 µM in assay [1] stood at 46%; in assay [2], 50%.

As to `c1ccc2c(c1)ncc1nnnn12` [Compound 9, Tetrazolo[1,5‐a]quinoxaline], the “SI (selectivity index, percentage inhibition ratio PTP1B/TCPTP at 1 μM)” value in assay [1] came out at 1.17. Besides, the IC50 in assay [1] (setting [4]) is 620 ± 200 nM; in assay [1] (setting [5]) it was 631 nM. The inhibition at 1 µM was determined as 80% in assay [1] and 68% in assay [2].

On to `CC1Nc2ccccc2-n2nnnc21` (stereo not shown) [Compound 10, 4‐Methyl‐4,5‐dihydrotetrazolo[1,5‐a]quinoxaline], for which the IC50 in assay [1] (setting [4]) was 2170 ± 80 nM; in assay [1] (setting [5]), 2190 nM. Further, the inhibition at 1 µM is 37% in assay [1] and 35% in assay [2].

Usually IC50 stands for the concentration needed to halve the response being measured.
